Experimental data from ChEMBL document CHEMBL4706514, “PSNCBAM-1 analogs: Structural evolutions and allosteric properties at cannabinoid CB1 receptor” (Eur J Med Chem, 2020).
Active and inactive are the calls of the source. The rule behind the calls is not given here.

How the values were obtained:
[1] = target: Cannabinoid receptor 2 (Homo sapiens) (UniProt P34972); assay: Positive allosteric modulation of human CB2 receptor expressed in CHO cell membranes assessed as increase in binding [3H]CP55940 to the receptor at 0.001 to 10 uM after 60 mins by liquid scintillation spectrometric method; settings: Cell membrane, dose 0.001-10 µM
Sequence of Cannabinoid receptor 2 (Homo sapiens) (P34972 whole entry): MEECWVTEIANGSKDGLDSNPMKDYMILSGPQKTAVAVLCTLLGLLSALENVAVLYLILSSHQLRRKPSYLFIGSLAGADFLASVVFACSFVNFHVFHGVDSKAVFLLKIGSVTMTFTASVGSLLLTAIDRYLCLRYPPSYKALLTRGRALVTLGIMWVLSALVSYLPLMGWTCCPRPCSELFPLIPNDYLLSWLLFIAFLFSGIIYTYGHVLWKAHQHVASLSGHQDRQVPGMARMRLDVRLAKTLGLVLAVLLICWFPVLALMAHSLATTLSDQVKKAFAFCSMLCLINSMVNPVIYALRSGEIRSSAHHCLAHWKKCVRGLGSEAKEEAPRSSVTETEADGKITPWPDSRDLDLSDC
Method in brief: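 Human CB2 stably expressed in CHO cells; membranes at 50.0 µg protein/tube with [3H]CP55940 0.700 nM and compound 1 nM to 10 µM (0.1% DMSO). Incubated 60 min at 37 °C, then filtered under vacuum with ice-cold Tris buffer and scintillation counted. Six independent experiments, each in duplicate.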

[2] = target: Cannabinoid receptor 1 (Homo sapiens) (UniProt P21554); assay: Negative allosteric modulation of human CB1 receptor expressed in CHO cell membranes assessed as decrease in CP55940-induced agonist activity at 100 nM after 90 mins by [35S]-GTPgammaS binding based liquid scintillation spectrometric method; type: functional; settings: Cell membrane, filed as negative allosteric modulator
Sequence of Cannabinoid receptor 1 (Homo sapiens) (P21554 whole entry): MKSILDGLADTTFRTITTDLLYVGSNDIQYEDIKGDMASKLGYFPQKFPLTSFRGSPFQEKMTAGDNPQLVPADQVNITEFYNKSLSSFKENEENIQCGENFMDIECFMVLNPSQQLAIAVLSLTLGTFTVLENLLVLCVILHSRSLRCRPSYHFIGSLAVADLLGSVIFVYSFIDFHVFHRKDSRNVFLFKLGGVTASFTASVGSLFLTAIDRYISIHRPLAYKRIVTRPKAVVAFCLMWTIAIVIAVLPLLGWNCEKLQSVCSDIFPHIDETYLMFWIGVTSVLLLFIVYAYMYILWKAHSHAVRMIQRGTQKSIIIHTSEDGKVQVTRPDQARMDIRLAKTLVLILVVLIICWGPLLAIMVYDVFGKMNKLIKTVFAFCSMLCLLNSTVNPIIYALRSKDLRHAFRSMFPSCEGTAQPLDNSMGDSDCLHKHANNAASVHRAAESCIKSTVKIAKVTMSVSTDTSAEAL

[3] = target: Cannabinoid receptor 1 (Homo sapiens) (UniProt P21554); assay: Negative allosteric modulation of human CB1 receptor expressed in CHO cell membranes assessed as decrease in CP55940-induced agonist activity at 1 uM after 90 mins by [35S]-GTPgammaS binding based liquid scintillation spectrometric method relative to control; type: functional; parameters: scale not given: the % may be the effect or the level left; settings: Cell membrane
Method in brief: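 Test compound held fixed at 1 µM (from 10.00 mM DMSO stock) against CP55940 0.1 nM to 1 µM. Incubated with hCB1-CHO membranes (50.0 µg protein/tube, 0.1% DMSO) for 90 min at 30 °C, with [35S]GTPγS 0.1 nM and GDP 30 µM in Tris/MgCl2/NaCl/EDTA/DTT buffer, pH 7.4. Bound label filtered and counted. Data taken as % change over vehicle basal; mean of six experiments in duplicate.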

[4] = target: Cannabinoid receptor 1 (Homo sapiens) (UniProt P21554); assay: Inverse agonist activity at human CB1 receptor expressed in CHO cell membranes assessed as decrease in cellular response up to 1 uM after 90 mins by [35S]-GTPgammaS binding based liquid scintillation spectrometric method; type: functional; settings: Cell membrane, dose microM <=1, time 90.0 min
Method in brief: (§1)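 Compound alone, 1 nM to 10 µM (from 10.00 mM DMSO stocks; 0.1% DMSO per tube), incubated 90 min at 30 °C with hCB1-CHO membranes (50.0 µg protein/tube). Buffer: 50 mM Tris, 10 mM MgCl2, 100 mM NaCl, 0.2 mM EDTA, 1 mM DTT, pH 7.4, with [35S]GTPγS 0.1 nM and GDP 30 µM. Read by filtration and scintillation counting. Response expressed as % change from vehicle basal stimulation. Six independent experiments, each in duplicate.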

[5] = target: Cannabinoid receptor 1 (Homo sapiens) (UniProt P21554); assay: Inverse agonist activity at human CB1 receptor expressed in CHO cell membranes assessed as decrease in cellular response >1 uM after 90 mins by [35S]-GTPgammaS binding based liquid scintillation spectrometric method; type: functional; parameters: scale not given: the % may be the effect or the level left; settings: Cell membrane, dose microM >1, time 90.0 min; method in brief: as §1
[6] = target: Cannabinoid receptor 1 (Homo sapiens) (UniProt P21554); assay: Positive allosteric modulation of human CB1 receptor expressed in CHO cell membranes assessed as increase in binding [3H]CP55940 to the receptor up to 10 uM after 60 mins by liquid scintillation spectrometric method relative to control; settings: Cell membrane, filed as positive allosteric modulator, dose microM <=10, time 60.0 min
Method in brief: (§2)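 Membranes from CHO cells stably expressing human CB1 (50.0 µg protein/tube) incubated 60 min at 37 °C with [3H]CP55940 0.700 nM and compound 1 nM to 10 µM (from 10.00 mM DMSO stocks; 0.1% DMSO). Ended with ice-cold Tris buffer and vacuum filtration, six washes. Filters oven-dried, then scintillation counted. Six independent experiments in duplicate; one-sample t-test against zero.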

[7] = target: Cannabinoid receptor 1 (Homo sapiens) (UniProt P21554); assay: Positive allosteric modulation of human CB1 receptor expressed in CHO cell membranes assessed as increase in binding [3H]CP55940 to the receptor after 60 mins by liquid scintillation spectrometric method; settings: Cell membrane, filed as positive allosteric modulator, dose 1-10000 nM; method in brief: as §2
[8] = target: Cannabinoid receptor 1 (Homo sapiens) (UniProt P21554); assay: Inverse agonist activity at human CB1 receptor expressed in CHO cell membranes assessed as decrease in cellular response up to 10 uM after 90 mins by [35S]-GTPgammaS binding based liquid scintillation spectrometric method; type: functional; settings: Cell membrane, dose microM <=10, time 90.0 min; method in brief: as §1
[9] = target: Cannabinoid receptor 1 (Homo sapiens) (UniProt P21554); assay: Positive allosteric modulation of human CB1 receptor expressed in CHO cell membranes assessed as increase in binding [3H]CP55940 to the receptor at 10 uM after 60 mins by liquid scintillation spectrometric method relative to control; settings: Cell membrane; method in brief: as §2
[10] = target: Cannabinoid receptor 1 (Homo sapiens) (UniProt P21554); assay: Inverse agonist activity at human CB1 receptor expressed in CHO cell membranes assessed as decrease in cellular response at 0.001 to 10 uM after 90 mins by [35S]-GTPgammaS binding based liquid scintillation spectrometric method relative to control; type: functional; parameters: scale not given: the % may be the effect or the level left; settings: Cell membrane, dose 0.001-10 µM; method in brief: as §1
[11] = target: Cannabinoid receptor 1 (Homo sapiens) (UniProt P21554); assay: Positive allosteric modulation of human CB1 receptor expressed in CHO cell membranes assessed as increase in binding [3H]CP55940 to the receptor at 1 uM after 60 mins by liquid scintillation spectrometric method relative to control; settings: Cell membrane; method in brief: as §2
[12] = target: Cannabinoid receptor 2 (Homo sapiens) (UniProt P34972); assay: Binding affinity to human CB2 receptor expressed in CHO cell membranes assessed as displacement of [3H]CP55940 from the receptor > 1 uM after 60 mins by liquid scintillation spectrometric method; settings: Cell membrane, dose microM >1, time 60.0 min

Structure (SMILES) | Activity [3] | Activity [6] [%] | Activity [7] | further results
O=C(CCc1ccc(Cl)cc1)Nc1cccc(-c2cccc(N3CCCC3)c2)c1 |  |  |  | Activity [9]: inactive
O=C(Nc1ccc(Cl)cc1)Nc1cccc(Nc2cccc(N3CCCC3)n2)n1 | inactive | 60 | Dose-dependent effect | Activity [8]: inactive
O=C(Nc1ccc(Cl)cc1)Nc1cccc(Nc2ccccc2)c1 |  | 90 | Dose-dependent effect | Activity [10]: 30%
O=C(Nc1ccc(Cl)cc1)Nc1cccc(-c2cccc(N3CCCCC3)c2)c1 | 30% |  |  | Activity [11]: 40%; Activity [4]: inactive; Activity [5]: 30%; Displacement [12]: Active

Further lines, with some results ahead:

Activity [3] | Activity [6] [%] | Activity [7] | Structure (SMILES) | further results
30% | 90 | Dose-dependent effect | O=C(Nc1ccc(Cl)cc1)Nc1cccc(Nc2ccc(F)cc2)c1 | Activity [1]: inactive; Activity [2]: Active; Activity [4]: inactive; Activity [5]: 35%
inactive | 50 | Dose-dependent effect | O=C(Nc1ccc(Cl)cc1)Nc1cccc(Nc2cccc(N3CCCCC3)n2)n1 | Activity [8]: inactive
 | 170 | Dose-dependent effect | O=C(Nc1ccc(Cl)cc1)Nc1cccc(Nc2ccccn2)c1 | Activity [10]: 30%
 | 70 | Dose-dependent effect | O=C(Nc1ccc(F)cc1)Nc1cccc(-c2cccc(N3CCCC3)c2)c1 | Activity ([10]; filed as inverse agonist): 45%
